Measurements reported in ChEMBL document CHEMBL1932983, “Towards a stable noeuromycin analog with a D-manno configuration: synthesis and glycosidase inhibition of D-manno-like tri- and tetrahydroxylated azepanes” (Bioorg Med Chem, 2012).
The source made the active and inactive calls. The calls are words filed in the database; no cut-off is given here.

Key:
[1] = biological target: Oligo-1,6-glucosidase IMA1 (Saccharomyces cerevisiae S288c, UniProt P53051); experiment: Inhibition of yeast alpha-glucosidase
Chain of Oligo-1,6-glucosidase IMA1 (P53051 whole entry): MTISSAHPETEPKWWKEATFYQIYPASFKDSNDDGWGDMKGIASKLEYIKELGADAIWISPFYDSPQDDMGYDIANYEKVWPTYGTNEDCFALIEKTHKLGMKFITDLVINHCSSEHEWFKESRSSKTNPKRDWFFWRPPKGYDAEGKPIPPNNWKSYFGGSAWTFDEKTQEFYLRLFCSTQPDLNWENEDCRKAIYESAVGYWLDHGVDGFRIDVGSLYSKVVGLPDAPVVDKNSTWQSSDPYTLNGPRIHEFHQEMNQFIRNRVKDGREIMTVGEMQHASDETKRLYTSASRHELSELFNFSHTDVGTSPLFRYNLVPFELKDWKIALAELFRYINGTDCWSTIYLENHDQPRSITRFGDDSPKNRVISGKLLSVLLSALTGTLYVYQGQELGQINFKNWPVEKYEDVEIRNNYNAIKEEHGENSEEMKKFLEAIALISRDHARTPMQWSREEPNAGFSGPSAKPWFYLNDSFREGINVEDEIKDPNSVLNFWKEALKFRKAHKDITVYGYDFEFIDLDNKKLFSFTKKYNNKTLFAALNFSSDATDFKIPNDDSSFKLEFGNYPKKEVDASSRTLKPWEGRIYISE

[2] = Inhibition of almond beta-glucosidase; parameters: species or system Prunus dulcis
[3] = Inhibition of coffee beans alpha-galactosidase; parameters: species or system Coffea
Beta-galactosidase = biological target: T1, Beta-galactosidase (Bos taurus, UniProt Q58D55); experiment: Inhibition of bovine liver beta-galactosidase
T1 sequence (Q58D55 whole entry): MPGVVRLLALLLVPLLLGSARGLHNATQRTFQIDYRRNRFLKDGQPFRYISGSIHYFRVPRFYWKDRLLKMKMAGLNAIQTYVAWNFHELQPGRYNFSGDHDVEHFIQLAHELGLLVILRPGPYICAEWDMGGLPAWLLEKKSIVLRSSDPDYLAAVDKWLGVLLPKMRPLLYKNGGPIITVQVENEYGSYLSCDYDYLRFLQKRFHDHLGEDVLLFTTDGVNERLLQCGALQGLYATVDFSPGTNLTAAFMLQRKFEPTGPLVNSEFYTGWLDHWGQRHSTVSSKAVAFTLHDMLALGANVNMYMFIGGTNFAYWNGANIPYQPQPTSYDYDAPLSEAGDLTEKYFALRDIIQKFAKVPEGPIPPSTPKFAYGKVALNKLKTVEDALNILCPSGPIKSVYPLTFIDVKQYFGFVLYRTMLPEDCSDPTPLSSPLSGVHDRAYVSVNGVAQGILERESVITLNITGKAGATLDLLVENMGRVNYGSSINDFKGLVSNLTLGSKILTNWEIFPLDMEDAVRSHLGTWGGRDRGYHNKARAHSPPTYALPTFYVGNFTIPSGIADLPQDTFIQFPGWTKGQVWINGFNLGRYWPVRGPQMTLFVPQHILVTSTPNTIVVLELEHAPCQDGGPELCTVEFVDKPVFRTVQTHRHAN

[4] = Inhibition of jack beans alpha-mannosidase; parameters: species or system Canavalia ensiformis
Beta-glucuronidase = biological target: T2, Beta-glucuronidase (Bos taurus, UniProt A3KMY8); experiment: Inhibition of bovine liver beta glucuronidase
T2 sequence (A3KMY8 whole entry): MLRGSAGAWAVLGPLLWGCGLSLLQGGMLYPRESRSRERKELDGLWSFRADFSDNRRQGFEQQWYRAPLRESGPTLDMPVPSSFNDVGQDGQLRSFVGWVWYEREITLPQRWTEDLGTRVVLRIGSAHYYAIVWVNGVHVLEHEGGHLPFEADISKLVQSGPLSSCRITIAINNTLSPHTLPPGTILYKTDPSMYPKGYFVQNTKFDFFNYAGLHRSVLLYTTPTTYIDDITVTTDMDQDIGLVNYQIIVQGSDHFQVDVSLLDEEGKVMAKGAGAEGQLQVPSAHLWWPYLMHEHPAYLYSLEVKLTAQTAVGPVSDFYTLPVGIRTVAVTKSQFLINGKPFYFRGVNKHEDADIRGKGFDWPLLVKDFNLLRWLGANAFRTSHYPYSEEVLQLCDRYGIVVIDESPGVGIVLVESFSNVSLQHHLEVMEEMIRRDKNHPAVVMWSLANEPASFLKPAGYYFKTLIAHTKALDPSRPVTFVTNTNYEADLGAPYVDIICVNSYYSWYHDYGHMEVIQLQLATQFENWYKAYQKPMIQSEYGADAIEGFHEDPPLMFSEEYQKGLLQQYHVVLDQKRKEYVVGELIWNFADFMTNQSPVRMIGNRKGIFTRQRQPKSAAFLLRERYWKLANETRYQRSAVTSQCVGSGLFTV

[5] = biological target: Probable alpha-glucosidase Os06g0675700 (Oryza sativa Japonica Group) (UniProt Q653V7); experiment: Inhibition of rice alpha-glucosidase at 1000 uM
Chain of Probable alpha-glucosidase Os06g0675700 (Oryza sativa Japonica Group) (Q653V7 whole entry): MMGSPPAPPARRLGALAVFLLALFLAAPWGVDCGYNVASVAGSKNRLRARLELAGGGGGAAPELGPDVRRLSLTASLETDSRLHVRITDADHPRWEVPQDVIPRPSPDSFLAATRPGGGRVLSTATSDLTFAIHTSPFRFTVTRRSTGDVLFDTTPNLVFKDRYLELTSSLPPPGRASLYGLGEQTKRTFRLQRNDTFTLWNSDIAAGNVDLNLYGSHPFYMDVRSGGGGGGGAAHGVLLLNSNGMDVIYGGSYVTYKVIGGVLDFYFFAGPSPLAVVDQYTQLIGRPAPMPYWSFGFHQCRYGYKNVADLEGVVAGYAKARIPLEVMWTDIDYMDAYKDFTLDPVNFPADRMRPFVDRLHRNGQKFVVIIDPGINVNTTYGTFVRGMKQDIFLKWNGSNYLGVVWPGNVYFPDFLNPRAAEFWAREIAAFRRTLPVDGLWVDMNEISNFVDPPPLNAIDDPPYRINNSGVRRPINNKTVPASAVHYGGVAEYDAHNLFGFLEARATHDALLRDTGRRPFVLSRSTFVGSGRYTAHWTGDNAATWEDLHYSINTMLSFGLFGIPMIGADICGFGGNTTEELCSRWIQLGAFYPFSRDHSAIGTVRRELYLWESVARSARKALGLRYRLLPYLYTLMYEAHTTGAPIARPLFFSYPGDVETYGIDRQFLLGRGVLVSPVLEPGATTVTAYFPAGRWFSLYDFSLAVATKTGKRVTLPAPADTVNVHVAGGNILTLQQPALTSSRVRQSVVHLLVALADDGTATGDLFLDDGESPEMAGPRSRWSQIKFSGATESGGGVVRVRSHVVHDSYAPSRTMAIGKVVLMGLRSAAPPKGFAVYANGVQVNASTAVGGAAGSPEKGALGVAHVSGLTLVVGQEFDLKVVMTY
Procedure, shortened: (§1)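 Commercial glycosidases were tested with a single inhibitor level of 1000 μM, and percent inhibition was recorded. "NI" means less than 50% inhibition at that concentration.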

Helix pomatia = experiment: Inhibition of snail beta-mannosidase at 1000 uM; procedure, shortened: as §1
Penicillium decumbens = experiment: Inhibition of Penicillium decumbens alpha-L-rhamnosidase at 1000 uM; procedure, shortened: as §1
[6] = biological target: T3, Tissue alpha-L-fucosidase (Bos taurus) (UniProt Q2KIM0); experiment: Inhibition of bovine kidney alpha-L-fucosidase at 1000 uM; procedure, shortened: as §1
T3 sequence (whole entry): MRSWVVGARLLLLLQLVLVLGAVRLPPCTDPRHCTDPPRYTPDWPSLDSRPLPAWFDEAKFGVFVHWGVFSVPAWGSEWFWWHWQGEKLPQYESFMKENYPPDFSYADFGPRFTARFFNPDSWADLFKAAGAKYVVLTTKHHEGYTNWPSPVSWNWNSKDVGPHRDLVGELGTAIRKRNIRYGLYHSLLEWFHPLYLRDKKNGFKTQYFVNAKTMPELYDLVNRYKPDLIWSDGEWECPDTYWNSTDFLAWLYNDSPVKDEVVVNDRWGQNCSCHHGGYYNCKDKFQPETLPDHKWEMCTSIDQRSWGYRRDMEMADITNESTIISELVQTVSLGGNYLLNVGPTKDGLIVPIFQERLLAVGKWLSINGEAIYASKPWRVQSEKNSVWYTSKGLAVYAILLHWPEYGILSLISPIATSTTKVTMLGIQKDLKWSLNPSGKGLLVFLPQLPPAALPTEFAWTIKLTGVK

[7] = biological target: T4, Uncharacterized protein (Sus scrofa) (UniProt I3LIR5); experiment: Inhibition of pig kidney trehalase at 1000 uM; procedure, shortened: as §1
T4 sequence (whole entry): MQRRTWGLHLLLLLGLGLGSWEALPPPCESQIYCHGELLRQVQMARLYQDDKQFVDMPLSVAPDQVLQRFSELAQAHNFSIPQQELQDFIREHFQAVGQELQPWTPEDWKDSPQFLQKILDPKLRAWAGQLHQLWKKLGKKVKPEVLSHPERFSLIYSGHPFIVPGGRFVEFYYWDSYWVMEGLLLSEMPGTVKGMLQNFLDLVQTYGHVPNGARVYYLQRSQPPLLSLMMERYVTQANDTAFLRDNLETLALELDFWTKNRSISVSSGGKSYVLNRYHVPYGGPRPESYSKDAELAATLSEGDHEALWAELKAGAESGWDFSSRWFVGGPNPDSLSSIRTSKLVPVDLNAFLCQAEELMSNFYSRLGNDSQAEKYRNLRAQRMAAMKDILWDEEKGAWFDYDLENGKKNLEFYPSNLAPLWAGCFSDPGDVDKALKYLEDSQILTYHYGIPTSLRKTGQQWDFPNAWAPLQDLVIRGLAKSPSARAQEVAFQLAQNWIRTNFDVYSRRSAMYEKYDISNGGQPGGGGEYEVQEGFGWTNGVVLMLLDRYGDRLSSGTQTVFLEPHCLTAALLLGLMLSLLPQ

Aspergillus niger = experiment: Inhibition of Aspergillus niger amyloglucosidase at 1000 uM; procedure, shortened: as §1
[8] = biological target: T5, Lysosomal alpha-mannosidase (Bos taurus) (UniProt Q29451); experiment: Inhibition of lysosomal alpha-mannosidase in MDBK cells assessed as Man5-8GlcNAc2FOS formation at 0.1 to 1 mM after 24 hrs by HPLC analysis; format: cell-based
T5 sequence (whole entry): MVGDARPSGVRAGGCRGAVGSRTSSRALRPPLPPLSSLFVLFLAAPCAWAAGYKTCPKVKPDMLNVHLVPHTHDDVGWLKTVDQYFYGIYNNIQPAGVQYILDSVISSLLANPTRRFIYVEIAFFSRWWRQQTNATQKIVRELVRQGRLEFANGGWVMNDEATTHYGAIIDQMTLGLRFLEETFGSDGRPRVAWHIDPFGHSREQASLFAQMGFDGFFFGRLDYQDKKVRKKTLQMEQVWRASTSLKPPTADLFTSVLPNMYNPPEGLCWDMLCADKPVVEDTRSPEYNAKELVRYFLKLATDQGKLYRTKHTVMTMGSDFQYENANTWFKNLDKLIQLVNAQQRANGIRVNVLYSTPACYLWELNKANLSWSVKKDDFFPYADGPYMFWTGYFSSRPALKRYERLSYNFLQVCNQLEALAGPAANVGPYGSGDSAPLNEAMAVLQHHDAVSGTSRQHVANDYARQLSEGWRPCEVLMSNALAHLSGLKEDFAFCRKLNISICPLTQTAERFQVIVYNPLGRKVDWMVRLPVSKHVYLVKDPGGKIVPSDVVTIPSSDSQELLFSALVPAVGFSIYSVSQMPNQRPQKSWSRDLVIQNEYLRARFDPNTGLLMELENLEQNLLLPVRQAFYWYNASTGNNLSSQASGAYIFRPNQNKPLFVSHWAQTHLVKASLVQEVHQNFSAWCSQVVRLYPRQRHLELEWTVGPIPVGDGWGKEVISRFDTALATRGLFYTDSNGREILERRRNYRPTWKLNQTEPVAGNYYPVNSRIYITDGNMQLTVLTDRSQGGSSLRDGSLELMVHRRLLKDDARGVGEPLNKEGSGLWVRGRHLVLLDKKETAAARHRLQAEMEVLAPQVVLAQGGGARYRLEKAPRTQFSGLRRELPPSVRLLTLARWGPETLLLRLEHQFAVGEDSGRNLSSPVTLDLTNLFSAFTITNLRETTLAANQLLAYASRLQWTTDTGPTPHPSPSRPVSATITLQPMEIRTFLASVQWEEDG
Procedure, shortened: (§2)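 MDBK cells were treated with azepanes alongside untreated cells and a swainsonine control (1 mM, 24 h). Free oligosaccharides (FOS) were labelled with 2-AA and profiled by fluorescence HPLC. Mannosylated species were compared: Man3GlcNAc2 and Man5-8GlcNAc2 indicate lysosomal activity, and Man5GlcNAc1 indicates cytosolic mannosidase activity.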

[9] = biological target: Probable alpha-glucosidase Os06g0675700 (Oryza sativa Japonica Group, UniProt Q653V7); experiment: Inhibition of rice alpha-glucosidase
Chain of Probable alpha-glucosidase Os06g0675700 (Q653V7 whole entry): as the sequence (Q653V7 whole entry) above

[10] = biological target: T6, Tissue alpha-L-fucosidase (Bos taurus, UniProt Q2KIM0); experiment: Inhibition of bovine kidney alpha-L-fucosidase
T6 sequence (Q2KIM0 whole entry): T3 sequence (whole entry)

[11] = biological target: Oligo-1,6-glucosidase IMA1 (Saccharomyces cerevisiae S288c) (UniProt P53051); experiment: Inhibition of yeast alpha-glucosidase at 1000 uM; procedure, shortened: as §1
Chain of Oligo-1,6-glucosidase IMA1 (Saccharomyces cerevisiae S288c) (P53051 whole entry): as the sequence (P53051 whole entry) above

Prunus dulcis = experiment: Inhibition of almond beta-glucosidase at 1000 uM; procedure, shortened: as §1
[12] = biological target: T7, Glucosylceramidase (Bos taurus) (UniProt Q2KHZ8); experiment: Inhibition of bovine liver beta-glucosidase at 1000 uM; procedure, shortened: as §1
T7 sequence (whole entry): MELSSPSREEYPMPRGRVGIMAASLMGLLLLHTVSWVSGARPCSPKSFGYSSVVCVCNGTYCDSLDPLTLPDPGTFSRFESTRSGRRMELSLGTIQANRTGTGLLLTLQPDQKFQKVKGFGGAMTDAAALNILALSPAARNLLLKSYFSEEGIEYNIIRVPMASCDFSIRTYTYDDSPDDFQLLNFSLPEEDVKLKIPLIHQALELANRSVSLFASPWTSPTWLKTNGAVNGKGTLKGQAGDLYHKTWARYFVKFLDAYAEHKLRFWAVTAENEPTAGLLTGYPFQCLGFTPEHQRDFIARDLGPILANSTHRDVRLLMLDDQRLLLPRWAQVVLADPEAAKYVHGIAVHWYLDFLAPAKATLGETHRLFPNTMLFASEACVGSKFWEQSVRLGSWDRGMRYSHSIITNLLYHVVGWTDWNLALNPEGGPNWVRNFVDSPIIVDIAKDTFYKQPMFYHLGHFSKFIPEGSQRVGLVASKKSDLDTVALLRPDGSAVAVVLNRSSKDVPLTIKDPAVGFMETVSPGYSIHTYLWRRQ

Coffea = experiment: Inhibition of coffee beans alpha-galactosidase at 1000 uM; procedure, shortened: as §1
[13] = biological target: T8, Beta-glucuronidase (Bos taurus) (UniProt A3KMY8); experiment: Inhibition of bovine liver beta glucuronidase at 1000 uM; procedure, shortened: as §1
T8 sequence (whole entry): T2 sequence (A3KMY8 whole entry)

[14] = biological target: T5, Lysosomal alpha-mannosidase (Bos taurus); experiment: Inhibition of lysosomal alpha-mannosidase in MDBK cells assessed as Man5-8GlcNAc2FOS formation at 1 mM after 24 hrs by HPLC analysis; format: cell-based; procedure, shortened: as §2
MDBK = experiment: Inhibition of cytosolic alpha-mannosidase in MDBK cells assessed as Man5GlcNAc1 formation at 1 mM after 24 hrs by HPLC analysis; format: cell-based; conditions: Bos taurus; procedure, shortened: as §2
Canavalia ensiformis = experiment: Inhibition of jack beans alpha-mannosidase at 1000 uM; procedure, shortened: as §1

IC50 [2] [µM]	IC50 [3] [µM]	IC50 (Beta-galactosidase) [µM]	IC50 [4] [µM]	IC50 (Beta-glucuronidase) [µM]	inhibition [5] [%]	inhibition (Helix pomatia) [%]	inhibition (Penicillium decumbens) [%]	inhibition [6] [%]	inhibition [7] [%]	inhibition (Aspergillus niger) [%]	inhibition [8]	IC50 [9] [µM]	IC50 [10] [µM]	inhibition [11] [%]	inhibition (Prunus dulcis) [%]	inhibition (Coffea) [%]	inhibition [13] [%]	inhibition [14]	SMILES	also measured
157	65	420	812	594	14.7	0	1.5	25	17.2	0.3	inactive	–	–	–	–	–	–	–	OC[C@@H]1CNC[C@@H](O)[C@@H](O)[C@@H]1O	IC50 [1]: 71 µM
–	–	876	335	–	–	4.3	6.8	–	22.2	0	–	226	181	0	29.4	37.6	0	Active	C[C@H]1CNC[C@@H](O)[C@@H](O)[C@@H]1O	inhibition [12]: 49.2%; inhibition (MDBK): Active
–	–	442	–	–	0	0	0.9	15.8	16.6	14.2	–	–	–	18.9	41.4	16.8	0	Active	OC[C@H]1CNC[C@@H](O)[C@@H](O)[C@@H]1O	inhibition (Canavalia ensiformis): 23%
14	14	198	101	139	–	0.4	20.6	–	39.9	6.9	inactive	12	64	37.8	–	–	–	–	C[C@@H]1CNC[C@@H](O)[C@@H](O)[C@@H]1O	–
